# ABCB1 block = ABCB1 efflux pump inhibitors, primary screen, cell-based, multiplex, flow cytometry, ABCG2 counter-screen; ATP-dependent translocase ABCB1 (Homo sapiens), P08183; CCRF-Adr cells, JC-1 efflux; inhibition, % at 6.6 µM; 0.067% of 190,000 active; AID 1326, 2008; in the data active = inhibition above about 40%;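 note: 0% = vehicle and 100% = reference inhibitor; higher value means more JC-1 retained so stronger ABCB1 efflux block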
# ABCG2 inh = ABCG2 efflux pump inhibitors, primary screen, multiplex with ABCB1, IgMXP3 cells, flow cytometry. 0.1% of 190,000 active. inhibition, % at 6.6 µM. JC-1 efflux. AID 1325, 2008;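 active = inhibition above 80%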;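 note: 0% = DMSO and 100% = nicardipine control wells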
# Target sequence (Q9UNQ0 whole entry, looked up): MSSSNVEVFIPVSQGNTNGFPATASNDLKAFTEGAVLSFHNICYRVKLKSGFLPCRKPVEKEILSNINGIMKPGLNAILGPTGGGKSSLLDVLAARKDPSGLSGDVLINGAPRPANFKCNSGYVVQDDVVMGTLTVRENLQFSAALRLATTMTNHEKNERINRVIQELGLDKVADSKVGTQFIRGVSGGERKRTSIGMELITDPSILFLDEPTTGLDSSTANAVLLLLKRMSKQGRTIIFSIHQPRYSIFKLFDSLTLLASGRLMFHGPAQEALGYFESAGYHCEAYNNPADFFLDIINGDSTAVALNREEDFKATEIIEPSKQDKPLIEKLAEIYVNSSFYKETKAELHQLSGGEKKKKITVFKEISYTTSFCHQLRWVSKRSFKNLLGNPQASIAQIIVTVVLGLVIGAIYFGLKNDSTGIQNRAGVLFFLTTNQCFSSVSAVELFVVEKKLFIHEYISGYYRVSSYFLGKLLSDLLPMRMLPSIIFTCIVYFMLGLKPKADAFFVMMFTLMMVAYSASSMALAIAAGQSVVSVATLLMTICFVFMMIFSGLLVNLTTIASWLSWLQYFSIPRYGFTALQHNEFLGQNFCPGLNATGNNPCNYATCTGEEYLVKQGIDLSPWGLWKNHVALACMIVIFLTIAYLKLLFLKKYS
#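 test system = two drug-resistant human cell lines, ABCG2 and ABCB1 | amount = 3 million cells/mL final, two lines in 1:1 ratio | reagent = JC-1 transporter substrate | doses = one concentration, 6.6 µM final | incubation = 10 min at 25 °C | signal = flow cytometric JC-1 green MFI at 530 nm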
# RAM network inh = inhibitors of the yeast RAM network, primary screen, dse1pr::URA3 reporter, 5-FOA selection; S. cerevisiae dse1pr::URA3 reporter, 5-FOA growth OD615, 2 d; analog-sensitive cbk1-as2 kinase mutant strain; inhibition, % at 50 µM; 1.8% of 190,000 active; AID 868, 2007;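 active = inhibition above a set limit, 3 SD over mean compound inhibition, cut at about 8.4% in these data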;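 note: 0% = DMSO-only wells with no growth and 100% = 10 µM 1-NA-PP1 full growth; inhibition rescues growth on 5-FOA so higher OD means more RAM inhibition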
# Lmaj promast = Leishmania major promastigote growth inhibition, primary screen | inhibition, % at 10 µM | Leishmania major promastigotes, resazurin fluorescence viability | AID 1063, 2008 | 9% of 200,000 active; in the data active = inhibition above about 50%;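 note: promastigotes grown with compound for 44 hours at 28 °C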
# WT yeast gro inh = growth inhibition of WT strain, primary screen, mitochondrial fusion inhibitor project, WT and mutant strains, chemical genetic | mitochondrial fusion phenotypic screen | inhibition, % at 10 µM | 2.1% of 190,000 active; in the data active = inhibition above about 58%; tested in S. cerevisiae
# * hit, by the source's call; . = no result shown. Shown are actives, neighbours in structure and some others; about 12% of the full set was active somewhere.
SMILES,ABCB1 block,ABCG2 inh,RAM network inh,Lmaj promast,WT yeast gro inh
O=C(CSc1nc2ccccc2o1)N1c2ccccc2Sc2ccccc21,.,2.8,3.0,82.2*,1.9
O=C(NC(Cc1ccccc1)c1ccc2c(c1)OCCCO2)c1ccccc1F (stereo not drawn),0.7,2.6,1.3,48.7,10.4
COc1ccc(CC(=O)Nc2c3c(nn2-c2cccc(Cl)c2)CS(=O)(=O)C3)cc1,0.8,1.8,9.2*,12.0,1.1
Cc1oc2c(CN(C)C)c(O)ccc2c(=O)c1-c1ccc2ccccc2n1,0.5,0.9,-0.8,76.3*,10.4
COC(=O)Nc1ccc(S(=O)(=O)Nc2ccc(C)cc2)cc1,0.8,0.3,0.0,-18.9,21.7
CC(C)(C)c1ccccc1OCCOCCNCc1ccccc1,1.4,5.9,-1.5,96.5*,45.0
CSC1=NC(C(Cl)(Cl)Cl)N=C(c2ccccc2)N1 (stereo not drawn),0.9,3.5,0.9,1.7,-6.3
Cc1cccc(N2CCN(C(=O)Cn3sc4nc(C)cc(C)c4c3=O)CC2C)c1 (stereo not drawn),0.3,2.5,2.8,-14.4,55.4
CC(Sc1nnc(-c2cccs2)n1-c1ccccc1)C(=O)NCc1ccc2c(c1)OCO2 (stereo not drawn),2.5,3.3,0.7,91.2*,6.1
Cc1ccc(Nc2nc(CSc3nnc(-c4ccccc4)n3C)cs2)cc1,1.4,4.3,2.3,95.3*,22.0
CCOC(=O)C1(CCCc2ccccc2)CCN(Cc2cnn(C)c2)CC1,0.1,-0.6,0.8,76.7*,8.7
COc1cccc(OCCNC(=O)c2ccccc2Sc2ccccc2C#N)c1,0.8,5.5,4.1,29.5,-18.8
O=C(Nc1cccc(C(F)(F)F)c1)c1ccccc1NC(=O)C1CCCCC1,0.5,6.2,3.4,57.4*,1.4
COCc1[nH]nc2c1C(c1ccc(OC)c(OC)c1)C(C#N)=C(N)O2 (stereo not drawn),0.7,3.0,-0.5,4.0,-5.2
O=C(Nc1nnc(CCN2CCCCC2)s1)c1ccccc1Cl,0.3,0.1,0.4,2.2,-3.7
Cc1ccc(NC(=O)c2cc(C)n(-c3cccc(C)c3)c2C)cc1,1.1,21.3,6.7,0.6,61.6*
COc1ccc(C2CC(c3cccs3)=NN2C(=O)COC(=O)C2CCCCC2)cc1OC (stereo not drawn),7.8,4.8,0.9,19.7,40.0
CCOC(=O)N1CCC(N2C(=O)c3ccccc3C2Nc2ccc(S(=O)(=O)N3CCOCC3)cc2)CC1 (stereo not drawn),0.2,-0.5,0.8,-4.2,-1.2
CCCCCCCCSc1nnc(CSc2nc3nc(C)cc(C)n3n2)o1,1.5,4.3,4.6,67.3*,29.9
O=C(NCCNC1CCN(Cc2ccccc2)CC1)c1cccs1,0.2,1.6,-0.9,88.3*,-0.2
CCS(=O)(=O)N1CCC(C(=O)NCc2ccc(OC)cc2)CC1,0.5,1.4,2.0,-6.1,-5.6
CC1=NOC(=O)/C1=C/c1ccc(-c2ccc(Cl)cc2)o1,-0.2,-1.2,3.2,99.8*,75.2*
CCOc1ccc(CSC2=NCCN2)cc1[N+](=O)[O-],0.5,4.6,1.1,8.8,-1.6
Cn1nnnc1SC(C(=O)Nc1cccc(C(F)(F)F)c1)c1ccccc1 (stereo not drawn),0.8,11.7,6.8,61.5*,15.3
CC1CCN(c2nc3c(c(=O)[nH]c(=O)n3C)n2CCSc2ncccn2)CC1,.,.,.,.,15.1
SMILES,ABCB1 block,ABCG2 inh,RAM network inh,Lmaj promast,WT yeast gro inh
COc1cc(C)c(NC(=S)Nc2ccc(C)c(Cl)c2)cc1OC,0.0,0.4,0.1,15.2,-1.9
COc1ccc(CCC(C)Nc2ccc(F)cc2)cc1 (stereo not drawn),-0.1,1.6,-1.2,-1.3,-2.7
CCc1ccc(Nc2nnc(SCC(=O)Nc3cccnc3Cl)s2)cc1,0.5,2.5,1.5,90.1*,13.5
COc1ccc(NS(=O)(=O)c2cccc(NC(=O)c3ccc(Cl)nc3)c2)cc1,0.0,6.8,7.2,61.0*,-7.5
COc1ccccc1C(=O)C1CCCN(C(=O)c2cccnc2SC)C1 (stereo not drawn),3.3,21.8,0.8,-5.7,6.5
N#Cc1ccccc1/C=N/Nc1nc(-c2ccccc2)c2cc(Cl)ccc2n1,0.7,4.5,6.9,3.4,-3.7
O=C(Nc1ccccn1)c1csc2c1CCCC2,0.2,4.1,-0.4,-5.9,71.7*
Fc1cccc(NC(=S)NCCc2ccccc2)c1,3.9,33.7,0.5,7.8,32.5
COc1ccc(NC(=S)N(CCCN2CCCC2)Cc2cccn2Cc2ccc(Cl)cc2)cc1Cl,2.8,1.7,3.4,100.5*,87.3*
CC(C)CCN1CCN(Cc2ccc(C#CCCO)cc2)CC1CCO (stereo not drawn),0.8,1.4,0.8,-0.7,-0.5
O=C(Nc1ncccc1Cl)c1ccccc1F,.,6.8,-0.3,72.2*,-24.2
Cc1ccc(Nc2c([N+](=O)[O-])ccc3c2=NC2(CCCCC2)N=3)cc1,0.1,0.2,0.7,50.5*,12.7
O=C(/C=C/c1ccccc1)Nc1cccc(S(=O)(=O)Nc2ccccc2F)c1,-0.8,-4.7,9.3*,0.3,55.5
COc1ccc2[nH]c(=O)c(CN(Cc3cccnc3)C(=S)NCC3CCCO3)cc2c1 (stereo not drawn),0.2,0.4,1.5,5.3,-8.8
CCc1ccc(OCc2n[nH]c(=S)n2C(C)CCCC(C)C)cc1 (stereo not drawn),5.6,13.7,3.7,7.7,59.9*
O=S(=O)(c1cccc2nsnc12)N1CCOCC1,0.1,0.1,0.9,4.2,5.3
C/C(=N\NC(=O)C1(C)CC1(Br)Br)c1cccc(NC(=O)C(C)(C)C)c1 (stereo not drawn),1.6,67.0,0.5,59.7*,-12.3
CCN(CC)S(=O)(=O)c1ccc(NN=C2CCN(C)CC2)c([N+](=O)[O-])c1,-0.4,1.7,-1.7,81.3*,-2.0
CCn1ncc(Br)c1C(=O)N(C)C12CC3CC(CC(C3)C1)C2,1.2,9.6,1.3,51.3*,16.3
CCN1/C(=C/c2ccc3cc(C)cc(C)c3[n+]2CC)Sc2cc(C)ccc21,2.5,21.6,-0.9,100.4*,94.8*
COc1ccc(C)cc1S(=O)(=O)NCCC1=CCCCC1,0.4,2.6,0.8,-7.6,5.5
Cc1ccc2nc(-c3ccncc3)c(Nc3ccccc3)n2c1,1.0,7.1,-0.6,96.5*,0.3
CCOC(=O)c1cc2sc(C)cc2n1CCCN1C(=O)c2ccccc2C1=O,0.9,4.9,10.7*,4.2,8.7
C/C(=N\Nc1nc2ccccc2s1)c1ccc2c(c1)OCO2,0.6,10.7,0.4,-1.7,16.4

# Screening results (PubChem)
